# High-throughput results from PubChem BioAssay.
# Lmaj promast: inhibitors of Leishmania major promastigote growth | hit rate 9% among 200,000 | Leishmania major promastigotes, resazurin fluorescence viability | AID 1063 | inhibition, % at 10 µM; in the data active = inhibition above about 50%;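 note: promastigotes grown with compound for 44 hours at 28 °C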
# PMI act: activators of human phosphomannose isomerase | P34949 | hit rate 0.005% among 190,000 | activation factor at 20 µM | purified human PMI, coupled resazurin fluorescence, 20 min; active compounds read high; 1 = vehicle control, 0 substrate-free wells;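 active = activation factor of 2 or more at 20 µM, relative to plate controls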
# PMI act satM6P: increases human PMI activity with near-saturating mannose 6-phosphate; P34949; coupled PMI enzyme assay, resazurin fluorescence, 20 min; active compounds read high; 1 = untreated enzyme, 0 = substrate-free blank; activation factor at 20 µM; hit rate 0.34% among 190,000; AID 1216;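 active = activation factor of 2 or more at 20 µM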
#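 assay system = human phosphomannose isomerase with PGI, G6PDH, diaphorase coupling enzymes | quantity = 15 ng/mL PMI | incubation = enzyme reaction with compound 20 min at room temperature | medium = HEPES pH 7.4 buffer with MgCl2 and Tween-20 | compound dosing = one concentration, 20 µM, in 1% DMSO | measured by = Diaphorase-driven resazurin-to-resorufin fluorescence, excitation 544, emission 590 nm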
# Rad51 HR inh: blocks human Rad51 in homologous recombination. inhibition, % at 10 µM. Q06609. hit rate 0.085% among 200,000. hRad51 DNA strand exchange, fluorescence dequenching;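 active = inhibition above 40% at the single screening dose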;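 note: 0% = DMSO control wells and 100% = blanks with heterologous ssDNA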
# Target sequence (Q06609 whole entry, looked up): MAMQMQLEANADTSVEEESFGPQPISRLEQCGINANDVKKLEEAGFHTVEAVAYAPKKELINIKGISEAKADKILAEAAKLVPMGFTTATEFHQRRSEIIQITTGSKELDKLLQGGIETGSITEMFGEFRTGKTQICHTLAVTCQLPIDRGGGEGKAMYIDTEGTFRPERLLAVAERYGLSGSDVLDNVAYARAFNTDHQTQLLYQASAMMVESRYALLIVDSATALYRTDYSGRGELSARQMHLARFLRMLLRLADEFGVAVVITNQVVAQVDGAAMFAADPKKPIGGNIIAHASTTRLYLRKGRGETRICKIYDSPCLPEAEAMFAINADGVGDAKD
#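 Read-out basis: percent inhibition relative to plate controls and blanks / Assay system: human Rad51 nucleoprotein filaments preassembled on unlabelled ssDNA / Timing: filaments 15 min 37 °C, then compound 30 min / Control set: per-plate controls and blanks / Technique: fluorescence dequenching at 485/520 nm / Compound: 10 µM final, single point / Also added: Fluorescein- and BHQ1-tagged 47-mer duplex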
# WT yeast gro inh: growth inhibition of WT yeast, mitochondrial fusion screen. hit rate 2.1% among 190,000. mitochondrial fusion phenotypic screen, WT strain. inhibition, % at 10 µM; in the data active = inhibition above about 58%; tested in S. cerevisiae
# m-calpain inh: inhibitors of pig calpain II; AID 1236; purified calpain II, fluorogenic peptide substrate, 30 min; inhibition, % at 16 µM; hit rate 0.37% among 220,000;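 active = inhibition above about 50%, limit read from the data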
# * hit, by the source's call; / = not tested or not shown. Most compounds without a hit are left out; they make up all but 9.8% or so of the library.
SMILES,Lmaj promast,PMI act,PMI act satM6P,Rad51 HR inh,WT yeast gro inh,m-calpain inh
CC1=C(C#N)C(NC(=O)c2ccc(C)cc2)(C(F)(F)F)C(=O)N1 (stereo not drawn),-3.2,0.8,0.8,/,76.7*,-5.4
C/C(=N\Nc1cccc(Cl)c1)c1ccncc1,30.7,1.8,2.3*,7.7,62.5,-11.6
CC(C)CCNC(=O)C12CN(Cc3ccccc3)CC1C(c1ccc([N+](=O)[O-])cc1)=NO2 (stereo not drawn),4.8,0.9,0.9,-8.2,40.7,57.7*
Cc1ccc(S(=O)(=O)N2CCOCC2)cc1C(=O)c1nccn1C,-16.6,1,0.8,-0.3,8.5,-13.3
CC(C)(C)NC(=O)c1cccc(NC(=O)CSc2ccccc2)c1,77.5*,1,1,-7.5,-5.3,-11.5
CCOC(=O)Cn1nnnc1CN(Cc1cccs1)Cc1cc2cc(C)ccc2[nH]c1=O,1.5,1,1,/,1.4,-3.1
COC(=O)c1ccc(NC(=O)c2ccccc2N(C)S(=O)(=O)c2ccccc2)cc1,4.5,1.1,1.1,/,0.0,-25.1
O=C(Cn1c(=O)oc2cc(S(=O)(=O)N3CCCC3)ccc21)NC1CCCc2ccccc21 (stereo not drawn),100.3*,1,1,/,13.7,3.3
Cc1ccc(NC(=O)C(NC2CCCc3ccccc32)c2ccccc2)cc1Cl (stereo not drawn),58.3*,1.1,1.1,-2.7,33.0,11.1
CCOC(=O)c1ccc(-n2ccnc2)c(NC(=O)c2ccc(Cl)cc2)c1,80.7*,0.9,0.9,2.9,-3.8,12.4
Cc1cccc(N2C(=O)CC(SC(=Nc3ccccc3)Nc3ccccc3)C2=O)c1 (stereo not drawn),37.1,0.8,0.9,-3.3,24.4,-26.8
CCOCCCNC(=S)NCCCNc1nc2cc3c(cc2cc1C#N)OCO3,-3.6,1.6,2.2*,6.8,1.8,-430.1
Cc1ccc(S(=O)(=O)CCSc2cccc(C(=O)Nc3ccccc3C(=O)O)c2)cc1,31.8,1,1,/,2.2,-15.5
COc1ccc(-c2csc(N3C(=O)C4C5c6ccccc6C(c6ccccc65)[C@@H]4C3=O)n2)cc1 (stereo partly drawn),-3.8,1,1,0.5,4.1,-22.6
O=C(NCc1ccc(Cl)cc1)C(=O)N/N=C/c1ccc(Br)cc1,-3.4,1,1,-6.2,-13.6,19.9
C=CCc1cc(C)ccc1OCCn1ccnc1,3.7,0.9,0.9,4.2,8.3,-4.5
O=C(CNCCC1=CCCCC1)Nc1ccccc1N1CCCCC1,97.4*,0.9,1,-1.1,33.5,12.9
O=C(CCCc1nc2ccccc2s1)NCc1cccnc1,-3.4,1.1,1.1,-1.8,26.6,20.2
Cc1ccc(NS(=O)(=O)c2ccc(C3CCCCC3)cc2)cc1,12.6,0.8,0.8,6.0,80.2*,39.3
CCN(CC)S(=O)(=O)c1ccc(OC)c(NC(=O)c2cccc(C)c2[N+](=O)[O-])c1,5.4,0.9,0.9,-44.8,-4.6,1.3
CC1=C(C(=O)OCc2ccc3c(c2)OCO3)C(c2ccccc2OCc2ccccc2)NC(=O)N1 (stereo not drawn),99.0*,1,1,-0.7,25.6,-15.8
CCN(CC)CCN1c2ccccc2Sc2ccc3ccccc3c21,/,/,/,-3.7,/,-28.0
Cc1nc2ccc(NC(=O)c3cncc(Br)c3)cc2s1,/,/,/,-0.1,/,-1.5
CCOC(=O)C1(C)NC(c2cccs2)C2C(=O)N(c3ccc(OC)cc3)C(=O)C21 (stereo not drawn),-3.0,0.9,0.9,2.4,-5.1,-12.9
O=S(=O)(Nc1ncccn1)c1ccc(NC(=S)Nc2ccccc2Cl)cc1,/,/,/,6.4,/,13.3
SMILES,Lmaj promast,PMI act,PMI act satM6P,Rad51 HR inh,WT yeast gro inh,m-calpain inh
CN(C)S(=O)(=O)Oc1cc(Cl)ccc1C(=O)Nc1ccc(F)cc1F,-0.1,1.1,1.1,7.8,-12.2,29.3
CCOC(=O)CN1C(=O)CCSc2ccc(Cl)cc21,-2.8,0.9,0.9,2.6,2.7,-11.8
COc1ccc(/C=C/C(=O)c2c(C)nc3ccccn23)cc1,33.4,1,1,-2.8,8.3,-2.4
Oc1ccc(N=Cc2cc(Br)c(N3CCOCC3)o2)cc1,66.9*,1,0.5,-6.0,-6.9,17.1
Cc1cccc(C(=O)N2CCN(Cc3ccc4c(c3)OCO4)CC2)c1,40.2,1,1,0.6,11.2,6.4
COc1ccc(-c2csc(N3C(=O)C4C5c6ccccc6C(c6ccccc65)C4C3=O)n2)cc1 (stereo not drawn),60.2*,0.9,0.9,-5.8,14.7,3.4
Cn1c(=NC(=O)C2=NNC(=O)CC2)sc2ccccc21,-8.5,1,1,-4.9,-4.9,8.9
